Source: the EternaBench riboswitch data

Tested on: MS2 coat protein
Experiment: apparent Kd, MS2 coat protein; higher = weaker binding; RNA-MaP array; FMN 200 µM where present
Summary of the method: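 Stalled E. coli RNA polymerase transcribed each design on Illumina sequencing-chip clusters. The clusters were titrated with SNAP-549-labelled MS2 coat protein, starting at 0.7 or 1.5 nM and doubling up to 3 µM, first without ligand and then with constant ligand, in 100 mM Tris-HCl pH 7.5, 80 mM KCl, 4 mM MgCl2, BSA, DTT, yeast tRNA and Tween-20. Green signal was normalised to red-channel RNA signal and to the control-cluster median Fmax. The apparent Kd is the median of filtered binding-curve fits made for each cluster.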

[1] = designed as: OFF switch for flavin mononucleotide, no ligand
[2] = ligand present: flavin mononucleotide, designed as: OFF switch for flavin mononucleotide
[3] = designed as: ON switch for flavin mononucleotide, no ligand
[4] = ligand present: flavin mononucleotide, designed as: ON switch for flavin mononucleotide

| Sequence | apparent Kd [1] [µM] | apparent Kd [2] [µM] | apparent Kd [3] [µM] | apparent Kd [4] [µM] |
| --- | --- | --- | --- | --- |
| GUCAGCUCGUGAGGAUAUACAUCACUGCUUCGGCAGUGUAUUAAAAUAACAUGAGGAUCACCCAUGUAGAAGGCACGAGCUGAU | 0.00469 | 0.00551 | – | – |
| CAGAAGUCAGGAUAUGCUGCUCGUCACUUGCGUGAUGAGUAGCAGAAGGGACAUGAGGAUCACCCAUGUAAAGA | 0.0631 | 0.113 | – | – |
| GCUAUCGGGUGAGGAUAUAUAAUUGUGAUUAAAAUAGAAGGCAUCUCAGAAGACAUGAGGAUCACCCAUGUAGUUAAGAUGGCA | – | – | 0.0238 | 0.0201 |
| CCACCCUGAGGAUAUCCACCCUCAUACAUGAGGAUCACCCAUGUUAAUGCCUGAGUUCCCGGAGAAGGCAGAUUCC | 0.0865 | 0.0638 | – | – |
| AAAAAAAAAGUAUAGGAUAUCCGAGUGGUAACAUGAGGAUCACCCAUGUGAAGAAAGGAAGAUGAGGAGAAGGAUACAAAAAAAAA | – | – | 0.125 | 0.0485 |
| GUCAGCUCGUGAGGAUAUACAUGUGCUGGAUACAGCACUAAUUAAUUCACAUGAGGAUCACCCAUGUAGAAGGCACGAGCUGAU | 0.0161 | 0.0188 | – | – |
| GAGUGGCGAUUAGGAUAUACAGUGAUAAUGAUAGUAGAAGGAAUUGACAUGAGGAUCACCCAUGUAGGACUAAUCCAGAGAGAG | – | – | 0.0961 | 0.0849 |
| GAUUGACAUGAGGAUCACCCAUGUGAGGAUAUCGGCUGGACCGUGUUGGCUUGCCUUUCGAGAAGGCGCAUAGG | 0.0377 | 0.042 | – | – |
| AAUAAUUAGUGAGGAUAUACAUAAUUUAUUACUGUAGAAGGCACAAACCUCAAGACAUGAGGAUCACCCAUGUGGUAUUUAAAU | 0.213 | 0.39 | – | – |
| UCAUAUUUACAAGGAUAUCAAUUAAUUAAACAUCCUACAUGAGGAUCACCCAUGUUAAAAUAUUAUGAGAAGGUGUAUUGUCGG | – | – | 0.0327 | 0.0403 |
| GUAGCAUACAGAGGAUAUCUAAACCGGAAACGGACAUGAGGAUCACCCAUGUGGCGAAAGCCUAGGGAGAAGGCUGAAUGCUAC | – | – | 0.0132 | 0.0118 |
| GUAUAUCACUUAGGAUAUCUAUAAUUUAUUGAAACAUGAGGAUCACCCAUGUUCAUAAAUUUAUAGGAGAAGGGAGUGAUAUAC | – | – | 0.00422 | 0.00437 |
| UUUUAACAUGAGGAUCACCCAUGUGAGGAUAUCGAAAUUUAUAUUAAUAUUUAUAAUACGAGAAGGCACAUUUU | 0.0849 | 0.0906 | – | – |
| AGACUGCGUAGAAUUAGCAGCUGACAGGAUAUGACAUGAGGAUCACCCAUGUGAAAUAAGAAGAGUCAGAAGGGUCACGACACA | 0.0113 | 0.00989 | – | – |
| CGUAAGAUGCAGAAGGUGUUAGCUAGAGCUACGACAUGAGGAUCACCCAUGUACUAGAAACAGUACAAGGAUAUGCAUCUUACA | – | – | 0.0173 | 0.00575 |
| GAGAAGUCAGGAUAUCCAUGGCGGCACUUGCGUGGUGGCGUGGAGAAGGGACAUGAGGAUCACCCAUGUAAAGU | 0.0498 | 0.0391 | – | – |
| AAAAGUUCAGGAUAUACAUGAGGAUCACCCAUGUAGAAAGGAAGUGUAAAAAAAAAGUGUAGAAGGGAGCAUGA | 0.0317 | 0.0291 | – | – |
| AGAAACCAAGGAUAUACAUGAGGAUCACCCAUGUUAGCGUGCAUGCCCUGCCUCAGCUGUAGAAGGUGGACGCC | 0.0259 | 0.0288 | – | – |
| CUAUUGGCAGGAUAUGCUUUUUUUGACAUGAGGAUCACCCAUGUGAUGCAUUUUGGGUUUGCAGAAGGGCCUGAGU | 0.0743 | 0.0751 | – | – |
| CGCUAAUAAAUAGUAAUAAUUGUACAGGAUAUGUUACAUGAGGAUCACCCAUGUAUUGGGUUUAAACAGAAGGGUAUAUUAGCG | 0.261 | 0.126 | – | – |
| AUGCUAGUGUGAGGAUAUCAACAUGAGGAUCACCCAUGUUGGAAGUACACGACAUGCGGUACAGGUGAGAAGGUACAUUAGCAU | 0.0274 | 0.0532 | – | – |
| CUAGUAUAUCAGGAUAUGAUUUUAUAUAUUGGAUCAGAAGGGAUAACAUGAGGAUCACCCAUGUUGUGGAGUGA | 0.11 | 0.36 | – | – |
| ACAGAGCUUGACAUGAGGAUCACCCAUGUUAGAUUGUUAUGUCAGGAUAUUGUCUAGCAACUAGACAAGAAGGGAUGCUCUGUG | – | – | 0.364 | 0.056 |
| GCCAAGUCAGGAUAUACAUGAGGAUCACCCAUGUAGGACGCUAUUUUGAUCUUGGUAGGUAGAAGGGACAUGGG | 0.0242 | 0.0212 | – | – |
| AUUUUAAUGUCAGGAUAUGUUAGUUAAUACAUAGUAGAAGGGAUAAUUAUACUCAUGUACAUGAGGAUCACCCAUGUUAAAUAA | – | – | 0.151 | 0.0807 |
| UUCUUUACACGAGGAUAUCAUACAUGAGGAUCACCCAUGUUACUUUGUCUGUUAUUAUGUAUUAUUGAGAAGGCGUUUUUCUUU | 0.0207 | 0.0179 | – | – |
| GUGAAGGUAGGAUAUACGAUAAUAUAGGGUAGAUAUAUAACACAUGAGGAUCACCCAUGUAGAAGGACCAAUUG | 0.0342 | 0.122 | – | – |
| CCGCAAAAGGAGGAUAUCGUAUCGGAUACGAUACGAGAAGGCUUUACAUGAGGAUCACCCAUGUGUCCUAGCGG | 0.0137 | 0.0192 | – | – |

| Sequence | apparent Kd [1] [µM] | apparent Kd [2] [µM] | apparent Kd [3] [µM] | apparent Kd [4] [µM] |
| --- | --- | --- | --- | --- |
| UGAAUGUGAGGAUAUGGUGAGUAGUGCCAGAGCGCUGCUCACCAGAAGGCACAUGAGGAUCACCCAUGUACUUG | 0.0643 | 0.179 | – | – |
| GUCAGCUCGUGAGGAUAUACAUCACUGCUUCGGCAGUGUAUUAAGUUCACAUGAGGAUCACCCAUGUAGAAGGCACGAGCUGAU | 0.0152 | 0.0203 | – | – |
| GUCGGAAACGACAAAAGUAGCAUAGGAGAAGGUCCAUUAAACAUGAGGAUCACCCAUGUAAUUGGGAAGGAUAUCCUAUGCUAC | – | – | 0.00927 | 0.00584 |
| CCCUCACAUGAGGAUCACCCAUGUCAGGAUAUCCAGCCCUACUAUAAAGCGUCUGGCGGGAGAAGGGACAGGAU | 0.0209 | 0.0285 | – | – |
| UUAUUUGUACAAGGAUAUCUAUUAUAUUCACGUCCUACAUGAGGAUCACCCAUGUUAUAUAUUUUAGAGAAGGUGUAUUGUCUG | – | – | 0.0319 | 0.0353 |
| GCGGGCAGCACAGGAUAUGUGACGUACAUGAGGAUCACCCAUGUGCGAAUGGCAGAAGGGUGAGGCCUCGGUGACCGAUUUCCG | – | – | 0.016 | 0.00559 |
| UUUUAACAUGAGGAUCACCCAUGUGAGGAUAUCGAAAUUUAUAUUAAUAUUAAUAAUACGAGAAGGCACAUUUU | 0.0807 | 0.0798 | – | – |
| AAUAUAGAGCUGGAAUAAAACCUCACAUGAGGAUCACCCAUGUAGGAUAUCAGCACGAUAAGUGCUGAGAAGGACAUCCAGCUC | 0.0156 | 0.0179 | – | – |
| UUAAAUCAUGUAGGAUAUGCAUGGCGAAGCUACGCAGAAGGACAUGAGGAUCACCCAUGUUCUAGCUACCGAGAACGGUGGCAA | 0.0191 | 0.0741 | – | – |
| UAUAUAUAGUAAGGAUAUGUAAUCAUUUUAUAAACAGAAGGUACUGACAUGAGGAUCACCCAUGUUUUAGUGUGGGCAUGUAGA | 0.0864 | 0.141 | – | – |
| AUUAUUAAAGUGAGGAUAUCUAGAGCUUCGGCUCUAGAGAAGGCACAUGAGGAUCACCCAUGUCUCAAUUAUUA | 0.0185 | 0.0593 | – | – |
| ACCAGCGAUAUUUCGGUGAGUCAACCAGAAGGGACGAAGCCACAUGAGGAUCACCCAUGUCACUGUCAGGAUAUGGGAAGCGAC | – | – | 0.364 | 0.0295 |
| AAAAAACAUGAGGAUCACCCAUGUCCUCGGACGUGAGGAUAUGUACAGACUUCGGUCUGUACAGAAGGCACGUCAA | – | – | 0.512 | 0.446 |
| UAGAUGGCUCAGGAUAUUUGCCAACUAACUCGCGAAGAAGGGAGCACAUGAGGAUCACCCAUGUGAUCGAACGG | 0.0188 | 0.0456 | – | – |
| GGGAGUGAAGGAUAUACAUGAGGAUCACCCAUGUGGGAGGAGAGAGGUGAGGAGGCUGGUAGAAGGUCAGGAUG | 0.0602 | 0.0513 | – | – |
| GUGGCCCAGGCACAGGAUAUGUUUCUCGUAACAUGAGGAUCACCCAUGUGCCUAUGAGAUUUAAUGCAGAAGGGUGCACGCCACG | – | – | 0.135 | 0.0184 |
| UCUUAUUGCAAGGAUAUGCAAAUUAUUUUUUAAGCAGAAGGUGCAACAUGAGGAUCACCCAUGUUUCCGGGAAA | 0.0194 | 0.111 | – | – |
| AUAUUUAUAUAUUUGGCAAGAAUCAGAAGGCGUUACAUGAGGAUCACCCAUGUUUUGUAUAGUAACGAGGAUAUGAUAUGGAAA | 0.0188 | 0.0142 | – | – |
| UUGGUUGUCGUAGGAUAUGUAGGAUAUUCCUACAUGAGGAUCACCCAUGUUCGCAUGGAAGAAGGACAGAAGGACGAUGACCAC | – | – | 0.85 | 0.00919 |
| GGGUACAUUGGAGGAUAUCAUGUAAAUACAUGAGGAUCACCCAUGUCGAUGGAGACAUCGGAGAUUGAGAAGGCCGAUGUACCG | – | – | 0.183 | 0.00908 |
| CCCACGUCAGGAUAUCCAAAGGUCCGAAAUAACGGUACUUUGGAGAAGGGACAUGAGGAUCACCCAUGUCCUCG | 0.0189 | 0.0288 | – | – |
| GUCAGCUCGUGAGGAUAUACAUGUGCUGGAAACAGCACUAAUUAAUUCACAUGAGGAUCACCCAUGUAGAAGGCACGAGCUGAU | 0.0162 | 0.0178 | – | – |
| CUGAGGUCAGGAUAUGCAUGGCGGGACUUGCGUCGUGGCGUGCAGAAGGGACAUGAGGAUCACCCAUGUGGAGU | 0.165 | 0.287 | – | – |
| UUUAAUUUAAUUAAGAUCACAUGAGGAUCACCCAUGUAAUUAUAGGAUAUCAGCUCGAAUAGAGCUGAGAAGGAUAAUUACAUA | 0.0895 | 0.0577 | – | – |
| GCUGACGAUGUAGGAUAUCAGUAUAAUAAAUACUGAGAAGGACAUGAGGAUCACCCAUGUAAUAAACGUCAGCAGAGGAAACUC | 0.0162 | 0.0226 | – | – |
| GGGUACAUGGGAGGAUAUCCUCAAGAGACAUGAGGAUCACCCAUGUAUUAUAAGCCGAAAGGCAUGGAGAAGGCCCAUGUACCG | – | – | 0.062 | 0.0191 |
| CCCACGUGUGCAGGAUAUCCCACGAGCGCAACAUGAGGAUCACCCAUGUACCUGAGUCUCGGAACGGAGAAGGGUACAUGUUAU | – | – | 0.432 | 0.101 |
